Data from ChEMBL document CHEMBL1156222, “Tetrahydropyridine derivatives with inhibitory activity on the production of proinflammatory cytokines: part 2” (Bioorg Med Chem Lett, 2010).

Experiments:
Blood [1] = experiment: Antiinflammatory activity in human whole blood assessed as inhibition of LPS-induced TNFalpha production after 6 hrs; type: functional, tissue-based
Summary of the method: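 Human whole blood was stimulated with LPS, and TNFα production was measured. % inhibition was plotted against log test concentration, and IC50 came from a least-squares linear regression. 95% confidence intervals were calculated by Fieller's theorem. Values are mean and S.D. of three to four determinations.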

Mus musculus [2] = experiment: Antiinflammatory activity in mouse assessed as inhibition of LPS-induced TNFalpha production at 20 mg/kg, po administered 30 mins before LPS challenge measured after 1 hr by ELISA; type: functional
Summary of the method: (§1)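 LPS-induced TNFα production was measured in mice, with N = 5. Activity is reported either as ID50 or as % inhibition at a single 20 mg/kg dose.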

Mus musculus [3] = experiment: Antiinflammatory activity in po dosed mouse assessed as inhibition of LPS-induced TNFalpha production administered 30 mins before LPS challenge measured after 1 hr by ELISA; type: functional; details: read-out: ID50 (the source's name); summary of the method: as §1
Mus musculus [4] = species on record: Mus musculus; experiment: Selectivity ratio of compound ID50 to 4-(2-(4-fluorophenyl)-4-(1,2,3,6-tetrahydropyridin-4-yl)-1H-pyrrol-3-yl)pyridine ID50 for antiinflammatory activity in mouse; type: functional
Blood [5] = experiment: Antiinflammatory activity in human whole blood assessed as inhibition of LPS-induced TNFalpha production at 10 uM after 6 hrs; type: functional
Summary of the method: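 Human whole blood was stimulated with LPS, and inhibition of TNFα production was measured at a single test concentration of 10 μM. Values are mean and S.D. of three to four determinations.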

CCCCCCCCN1CC=C(c2c[nH]c(-c3ccc(F)cc3)c2-c2ccncc2)CC1
IC50 (Blood [1]): 1.38 µM | inhibition in vivo at 20 mg/kg (Mus musculus [2]): 45%

CN1CC=C(c2c[nH]c(-c3ccc(F)cc3)c2-c2ccncc2)CC1
IC50 (Blood [1]): 3.96 µM | ED50 (Mus musculus [3]): 2.89 mg/kg | Ratio (Mus musculus [4]): >2

CC(C)N1CC=C(c2c[nH]c(-c3ccc(F)cc3)c2-c2ccncc2)CC1
IC50 (Blood [1]): 0.98 µM | ED50 (Mus musculus [3]): 6.18 mg/kg

Fc1ccc(-c2[nH]cc(C3=CCN(Cc4ccccc4)CC3)c2-c2ccncc2)cc1
IC50 (Blood [1]): > 30 µM

CCN1CCC(c2c[nH]c(-c3ccc(F)cc3)c2-c2ccncc2)=CC1C (configuration not stated)
IC50 (Blood [1]): 1.61 µM | ED50 (Mus musculus [3]): 5.28 mg/kg

CN1C(C)(C)C=C(c2c[nH]c(-c3ccc(F)cc3)c2-c2ccncc2)CC1(C)C
IC50 (Blood [1]): 8.44 µM | ED50 (Mus musculus [3]): 7.27 mg/kg

CCCN1CC=C(c2c[nH]c(-c3ccc(F)cc3)c2-c2ccncc2)CC1
IC50 (Blood [1]): 0.52 µM | ED50 (Mus musculus [3]): 6.75 mg/kg

CCCN1CCC(c2c[nH]c(-c3ccc(F)cc3)c2-c2ccncc2)=CC1C (configuration not stated)
IC50 (Blood [1]): 0.44 µM | ED50 (Mus musculus [3]): 2.79 mg/kg

CN1CCC(c2c[nH]c(-c3ccc(F)cc3)c2-c2ccncc2)=CC1Cc1ccccc1 (configuration not stated)
inhibition at 10 µM (Blood [5]): 30.8%

CC(C)(C)N1CC=C(c2c[nH]c(-c3ccc(F)cc3)c2-c2ccncc2)CC1
IC50 (Blood [1]): > 10 µM

CC1C=C(c2c[nH]c(-c3ccc(F)cc3)c2-c2ccncc2)CCN1 (configuration not stated)
IC50 (Blood [1]): 0.71 µM | ED50 (Mus musculus [3]): 2.29 mg/kg

CCN1CC=C(c2c[nH]c(-c3ccc(F)cc3)c2-c2ccncc2)CC1
IC50 (Blood [1]): 1.21 µM | ED50 (Mus musculus [3]): 6.67 mg/kg

CC1C=C(c2c[nH]c(-c3ccc(F)cc3)c2-c2ccncc2)CCN1C (configuration not stated)
IC50 (Blood [1]): 0.63 µM | ED50 (Mus musculus [3]): 1.42 mg/kg

C=CCC1C=C(c2c[nH]c(-c3ccc(F)cc3)c2-c2ccncc2)CCN1C (configuration not stated)
inhibition at 10 µM (Blood [5]): 48.7%

CC1CC(c2c[nH]c(-c3ccc(F)cc3)c2-c2ccncc2)=CCN1C (configuration not stated)
IC50 (Blood [1]): 1.28 µM | ED50 (Mus musculus [3]): 2.73 mg/kg
